# Test results from ChEMBL document CHEMBL4118248, “Small Molecule Proprotein Convertase Subtilisin/Kexin Type 9 (PCSK9) Inhibitors: Hit to Lead Optimization of Systemic Agents” (J Med Chem, 2018).
# Assays:
# 80S Ribosome [1] = assay: Binding affinity to 80S ribosome in human HuH7 cells harboring pCMV-truncated human PCSK9 (1 to 152 residues)-proLuc assessed as inhibition of PCSK9 mRNA translation after overnight incubation by luciferase reporter gene assay; type: cell-based; settings: huh-7
# Procedure, shortened: (§1)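 Huh7 cells stably carry human PCSK9 prodomain (aa 1-152) fused to firefly luciferase (aa 2-550) in pcDNA3.1, kept under 900 µg/mL Geneticin. Plated 10,000/well in phenol red-free DMEM/10% FBS and left 4 h, then compound added (top final 20 µM, 0.5% DMSO). Incubated overnight at 37 °C, luminescence read with SteadyGlo.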
# [2] = Intrinsic clearance in human liver microsomes; type: ADME, microsome; settings: read-out: CLH
# [3] = molecular target: T1, Voltage-gated inwardly rectifying potassium channel KCNH2 (Homo sapiens, UniProt Q12809); assay: Inhibition of dofetilide binding to human ERG by fluorescence polarization assay
# 80S Ribosome [4] = assay: Binding affinity to 80S ribosome in human HuH7 cells assessed as inhibition of PCSK9 mRNA translation after overnight incubation by ELISA; type: cell-based; settings: huh-7
# Procedure, shortened: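 Huh7 cells kept in high-glucose DMEM, 10% BSA-free FBS, 2 mM L-glutamine, pen/strep at 37 °C, 5% CO2. Plated 7,500/well with compound or vehicle and incubated overnight (16-20 h). Secreted PCSK9 in the medium read by AlphaLISA: two antibodies to different mature-PCSK9 epitopes, biotinylated antibody 3 nM final, acceptor beads 10 µg/mL, 0.5 h rt; streptavidin donor beads 40 µg/mL, 1 h rt.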
# [5] = Lipophilicity, log D of the compound by shake flask method; type: physicochemical; settings: octanol/water
# Procedure, shortened: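 LogD measured by the shake-flask method.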
# [6] = Intrinsic clearance in rat liver microsomes; type: ADME, microsome; settings: read-out: CLH
# Bone marrow cell = assay: Cytotoxicity against rat bone marrow cells assessed as reduction in cell viability after 72 hrs by CellTiter-Glo assay; type: cell-based
# [7] = molecular target: T2, 80S Ribosome (Homo sapiens) (UniProt P08865+P42677+P62753+P15880+P23396+P61247+P62701+P22090+P46782+P62081+P62241+P46781+P46783+P62280+P25398+P62277+P62263+P62841+P62244+P62249+P08708+P62269+P39019+P60866+P63220+P62266+P62847+P62851+P62854+P62979+P62857+P62273+P62861+P39023+P36578+P46777+Q02878+P18124+P62424+P62917+P32969+P27635+P62906+P62913+P30050+P26373+P40429+P50914+P61313+P18621+Q07020+Q02543+P84098+P46778+P35268+P62829+P62750+P83731+P61254+P61353+P46776+P46779+P47914+P62888+P62899+P62910+P49207+P42766+P18077+Q9Y3U8+P83881+P61927+P61513+P63173+P62891+P62945+P05388+P05386); assay: Binding affinity to 80S ribosome in human HuH7 cells assessed as inhibition of PCSK9 mRNA translation at 20 uM after overnight incubation by ELISA relative to control; type: cell-based; settings: Huh-7
# [8] = molecular target: T2, 80S Ribosome (Homo sapiens); assay: Binding affinity to 80S ribosome in human HuH7 cells harboring pCMV-truncated human PCSK9 (1 to 152 residues)-proLuc assessed as inhibition of PCSK9 mRNA translation at 20 uM after overnight incubation by luciferase reporter gene assay relative to control; type: cell-based; settings: Huh-7; procedure, shortened: as §1
# Rattus norvegicus [9] = assay: Toxicity in Crl:CD(SD) rat assessed as single cell necrosis in crypt cells in ileum at 50 mg/kg/day, po daily via gavage for 14 days measured on day 15 post last dose; type: organism-based; settings: in vivo, 336 h
# Rattus norvegicus [10] = assay: Toxicity in Crl:CD(SD) rat assessed as hepatocyte vacuolation at 50 mg/kg/day, po daily via gavage for 14 days measured on day 15 post last dose; type: organism-based; settings: in vivo, 336 h
# Procedure, shortened: (§2)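 Male rats, 5 per group, given vehicle or compound at 50 mg/kg/day by oral gavage for 14 days. Mortality, clinical signs and hematology monitored throughout. Necropsy on day 15 with microscopy of bone marrow, ileum, duodenum, jejunum and liver. Toxicokinetics at 1, 3, 6 and 24 h post-dose on day 14.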
# Rattus norvegicus [11] = assay: Toxicity in Crl:CD(SD) rat assessed as discolored/mottled liver at 50 mg/kg/day, po daily via gavage for 14 days measured on day 15 post last dose; type: organism-based; settings: in vivo, 336 h; procedure, shortened: as §2
# [12] = Selectivity index, ratio of IC50 for cytotoxicity against rat bone marrow cells to IC50 for 80S ribosome in human HuH7 cells harboring pCMV-truncated human PCSK9 (1 to 152 residues)-proLuc; type: toxicity, cell-based; settings: read-out: Ratio IC50
# [13] = Permeability from basolateral to apical side in MDCK cells harboring MDR1; type: ADME, cell-based, Canis lupus familiaris; settings: dog, read-out: permeability
# Procedure, shortened: (§3)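 Bidirectional permeability across MDR1-transfected MDCK monolayers, apical-to-basolateral and basolateral-to-apical; Papp reported in 10^-6 cm/s.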
# [14] = Permeability from apical to basolateral side in MDCK cells harboring MDR1; type: ADME, cell-based, Canis lupus familiaris; settings: dog, read-out: permeability; procedure, shortened: as §3
# Cytochrome P450 3A4 = Cytochrome P450 3A4 (Homo sapiens, UniProt P08684); assay: Inhibition of CYP3A4 (unknown origin); type: ADME
# Procedure, shortened: (§4)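 Inhibition of CYP1A2, 2D6, 2C9 and 3A4 reported as IC50, or as percent inhibition at 3 µM.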
# [15] = molecular target: T1, Voltage-gated inwardly rectifying potassium channel KCNH2; assay: Inhibition of human ERG by patch clamp method
# Cytochrome P450 2D6 = Cytochrome P450 2D6 (Homo sapiens, UniProt P10635); assay: Inhibition of CYP2D6 (unknown origin); type: ADME; procedure, shortened: as §4
# Cytochrome P450 1A2 = molecular target: T3, Cytochrome P450 1A2 (Homo sapiens, UniProt P05177); assay: Inhibition of CYP1A2 (unknown origin); type: ADME; procedure, shortened: as §4
# T3 sequence (P05177 whole entry): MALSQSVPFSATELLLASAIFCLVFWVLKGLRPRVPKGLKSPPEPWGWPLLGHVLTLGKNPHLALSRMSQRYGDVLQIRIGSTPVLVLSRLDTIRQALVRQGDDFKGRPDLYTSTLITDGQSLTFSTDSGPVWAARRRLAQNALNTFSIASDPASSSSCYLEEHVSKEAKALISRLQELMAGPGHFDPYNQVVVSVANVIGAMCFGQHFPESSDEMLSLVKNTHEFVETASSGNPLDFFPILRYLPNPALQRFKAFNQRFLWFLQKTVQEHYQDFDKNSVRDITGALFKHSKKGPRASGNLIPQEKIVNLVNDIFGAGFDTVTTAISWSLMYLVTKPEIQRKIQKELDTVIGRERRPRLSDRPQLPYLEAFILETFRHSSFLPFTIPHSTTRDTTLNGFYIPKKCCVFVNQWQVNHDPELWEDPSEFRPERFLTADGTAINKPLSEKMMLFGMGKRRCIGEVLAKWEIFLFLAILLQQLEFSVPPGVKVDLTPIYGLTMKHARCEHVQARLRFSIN
# Cytochrome P450 2C9 = Cytochrome P450 2C9 (Homo sapiens, UniProt P11712); assay: Inhibition of CYP2C9 (unknown origin); type: ADME; procedure, shortened: as §4
# [16] = Apparent permeability in RRCK cells; type: ADME, cell-based, Canis lupus familiaris, MDCKII-LE; settings: dog, MDCK
# Procedure, shortened: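 Passive permeability measured in RRCK cells, a modified Madin-Darby canine kidney line; Papp reported in 10^-6 cm/s.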
# [17] = Fraction unbound in rat plasma; type: ADME, cell-free
# Procedure, shortened: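 Unbound fraction measured in rat plasma.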
# CYP3A4 = CYP3A4 (Homo sapiens, UniProt P08684); assay: Inhibition of CYP3A4 (unknown origin) at 3 uM relative to control; type: ADME; procedure, shortened: as §4
# CYP1A2 = molecular target: T4, CYP1A2 (Homo sapiens, UniProt P05177); assay: Inhibition of CYP1A2 (unknown origin) at 3 uM relative to control; type: ADME; procedure, shortened: as §4
# T4 sequence (P05177 whole entry): T3 sequence (P05177 whole entry)
# CYP2D6 = CYP2D6 (Homo sapiens, UniProt P10635); assay: Inhibition of CYP2D6 (unknown origin) at 3 uM relative to control; type: ADME; procedure, shortened: as §4
# CYP2C9 = CYP2C9 (Homo sapiens, UniProt P11712); assay: Inhibition of CYP2C9 (unknown origin) at 3 uM relative to control; type: ADME; procedure, shortened: as §4
# Rattus norvegicus [18] = assay: In vivo drugmetabolism in rat assessed as (R)-N-(3-Chloropyridin-2-yl)-4-(6-(methylamino)pyrazin-2-yl)-N-(piperidin-3-yl)benzamide formation; type: ADME, organism-based
# Rhesus monkey = assay: In vivo drugmetabolism in non-human primate assessed as (R)-N-(3-Chloropyridin-2-yl)-4-(6-(methylamino)pyrazin-2-yl)-N-(piperidin-3-yl)benzamide formation; type: ADME, organism-based, Macaca mulatta
# T1 sequence (Q12809 whole entry): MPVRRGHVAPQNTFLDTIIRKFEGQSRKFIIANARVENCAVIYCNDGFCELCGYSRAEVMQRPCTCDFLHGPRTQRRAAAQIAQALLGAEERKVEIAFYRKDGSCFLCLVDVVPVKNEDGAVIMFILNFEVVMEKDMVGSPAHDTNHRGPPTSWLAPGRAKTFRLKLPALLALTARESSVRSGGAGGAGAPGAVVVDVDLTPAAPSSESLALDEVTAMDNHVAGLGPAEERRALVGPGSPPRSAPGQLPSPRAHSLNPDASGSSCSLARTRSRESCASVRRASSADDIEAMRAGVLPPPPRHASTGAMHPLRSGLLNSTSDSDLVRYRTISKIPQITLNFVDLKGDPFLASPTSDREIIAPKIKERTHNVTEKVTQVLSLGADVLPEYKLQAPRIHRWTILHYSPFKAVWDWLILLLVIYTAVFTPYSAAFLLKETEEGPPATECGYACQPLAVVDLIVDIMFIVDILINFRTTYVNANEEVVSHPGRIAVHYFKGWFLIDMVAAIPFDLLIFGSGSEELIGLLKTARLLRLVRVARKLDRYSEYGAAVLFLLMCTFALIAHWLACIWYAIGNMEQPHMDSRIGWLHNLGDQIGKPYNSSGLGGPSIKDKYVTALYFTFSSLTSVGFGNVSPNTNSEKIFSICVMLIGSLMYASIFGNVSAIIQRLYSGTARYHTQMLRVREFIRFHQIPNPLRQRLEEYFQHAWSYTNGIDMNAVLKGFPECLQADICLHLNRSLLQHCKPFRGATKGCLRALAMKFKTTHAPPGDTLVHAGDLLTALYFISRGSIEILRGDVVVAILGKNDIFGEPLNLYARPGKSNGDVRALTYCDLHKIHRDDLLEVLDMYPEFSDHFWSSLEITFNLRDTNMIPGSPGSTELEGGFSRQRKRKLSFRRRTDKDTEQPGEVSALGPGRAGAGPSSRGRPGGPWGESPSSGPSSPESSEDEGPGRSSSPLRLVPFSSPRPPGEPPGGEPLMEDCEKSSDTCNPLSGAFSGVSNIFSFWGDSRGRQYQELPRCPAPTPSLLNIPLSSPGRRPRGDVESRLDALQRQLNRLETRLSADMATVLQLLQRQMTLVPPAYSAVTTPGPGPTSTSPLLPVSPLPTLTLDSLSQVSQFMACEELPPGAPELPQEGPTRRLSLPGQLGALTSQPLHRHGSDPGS
# Cytochrome P450 2D6, sequence (P10635 whole entry): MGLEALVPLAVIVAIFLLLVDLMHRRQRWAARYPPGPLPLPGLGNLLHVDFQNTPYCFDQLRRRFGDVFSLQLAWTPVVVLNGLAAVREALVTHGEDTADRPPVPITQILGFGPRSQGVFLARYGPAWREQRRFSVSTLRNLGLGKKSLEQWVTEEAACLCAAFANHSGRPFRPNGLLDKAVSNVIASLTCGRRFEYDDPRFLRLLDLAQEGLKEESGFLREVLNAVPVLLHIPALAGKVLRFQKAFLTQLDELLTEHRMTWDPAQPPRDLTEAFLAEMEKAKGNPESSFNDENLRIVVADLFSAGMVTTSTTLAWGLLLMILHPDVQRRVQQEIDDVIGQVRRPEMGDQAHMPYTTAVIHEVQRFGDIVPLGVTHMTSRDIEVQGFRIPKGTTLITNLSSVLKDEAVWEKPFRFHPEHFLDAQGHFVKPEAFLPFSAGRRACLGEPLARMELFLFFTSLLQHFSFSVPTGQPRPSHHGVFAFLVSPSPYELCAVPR
# CYP2D6, sequence (P10635 whole entry): as above
# Cytochrome P450 3A4, sequence (P08684 whole entry): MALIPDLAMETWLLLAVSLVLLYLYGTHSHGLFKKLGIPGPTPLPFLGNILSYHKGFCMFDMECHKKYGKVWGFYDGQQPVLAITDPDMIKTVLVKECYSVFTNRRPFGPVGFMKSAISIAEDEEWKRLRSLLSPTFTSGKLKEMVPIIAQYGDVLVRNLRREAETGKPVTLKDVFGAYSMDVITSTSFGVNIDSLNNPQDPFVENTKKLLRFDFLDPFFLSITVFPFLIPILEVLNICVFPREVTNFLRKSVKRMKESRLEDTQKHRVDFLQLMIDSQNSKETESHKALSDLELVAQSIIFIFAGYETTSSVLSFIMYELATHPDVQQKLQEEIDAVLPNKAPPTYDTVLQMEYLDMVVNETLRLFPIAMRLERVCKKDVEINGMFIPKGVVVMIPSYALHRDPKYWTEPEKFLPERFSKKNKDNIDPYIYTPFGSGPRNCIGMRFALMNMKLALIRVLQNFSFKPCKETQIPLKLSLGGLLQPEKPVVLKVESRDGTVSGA
# CYP3A4, sequence (P08684 whole entry): as above
# CYP2C9, sequence (P11712 whole entry): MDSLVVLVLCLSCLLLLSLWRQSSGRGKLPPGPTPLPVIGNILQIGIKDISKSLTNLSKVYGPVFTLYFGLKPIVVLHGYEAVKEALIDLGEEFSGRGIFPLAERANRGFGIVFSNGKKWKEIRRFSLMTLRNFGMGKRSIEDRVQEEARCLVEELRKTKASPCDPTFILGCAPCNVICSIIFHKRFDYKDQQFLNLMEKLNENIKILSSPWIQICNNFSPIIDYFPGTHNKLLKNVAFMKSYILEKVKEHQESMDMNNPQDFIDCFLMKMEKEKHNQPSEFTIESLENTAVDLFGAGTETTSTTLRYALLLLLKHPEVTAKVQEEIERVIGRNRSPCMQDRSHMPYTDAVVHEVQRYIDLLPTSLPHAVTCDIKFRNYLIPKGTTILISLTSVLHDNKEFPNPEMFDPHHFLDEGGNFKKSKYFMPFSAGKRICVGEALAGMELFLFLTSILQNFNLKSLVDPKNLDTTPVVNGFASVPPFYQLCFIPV
# Cytochrome P450 2C9, sequence (P11712 whole entry): as above
Compound,IC50 (80S Ribosome [1]),microsomal CLint [2],Ki [3],IC50 (80S Ribosome [4]),logD [5],microsomal CLint [6],IC50 (Bone marrow cell),further results
O=C(c1ccc(-n2nnc3cccnc32)nc1)N(c1ncccc1Cl)[C@@H]1CCCNC1,4100 nM,< 8 µL/min/mg,12.7 µM,9240 nM,0.1,14.7 µL/min/mg,–,–
O=C(c1ccc(-c2cnn3cccnc23)cc1)N(c1nccc2ccccc12)[C@@H]1CCCNC1,690 nM,14.5 µL/min/mg,5.4 µM,1290 nM,1.1,31.2 µL/min/mg,1.4 µM,–
O=C(c1ccc(-c2ccccc2)cc1)N(c1nccc2ccccc12)[C@@H]1CCCNC1,–,10.7 µL/min/mg,2.2 µM,–,2.5,57.7 µL/min/mg,–,inhibition [7]: 39%; inhibition [8]: 54%
CNc1cncc(-c2ccc(C(=O)N(c3ncccc3Cl)[C@@H]3CCCNC3)cc2)n1,–,8.7 µL/min/mg,38.4 µM,3080 nM,1.07,–,19.6 µM,–
Cc1cnc2c(c1)nnn2-c1ccc(C(=O)N(c2ncccc2Cl)[C@@H]2CCCNC2)cc1,410 nM,8.8 µL/min/mg,3.3 µM,780 nM,1.2,16.5 µL/min/mg,> 19.7 µM,Activity (Rattus norvegicus [9]): Non-Toxic; Activity (Rattus norvegicus [10]): Toxic; Activity (Rattus norvegicus [11]): Toxic
Cn1cc(-c2ccc(C(=O)N(c3nccc4ccccc34)[C@@H]3CCCNC3)cc2)cn1,1060 nM,13.3 µL/min/mg,16 µM,2380 nM,0.9,–,2.9 µM,–
O=C(c1ccc(-n2nnc3cccnc32)cc1)N(c1ncccc1Cl)[C@H]1CCCNC1,–,–,–,–,–,–,> 20 µM,Activity (Rattus norvegicus [9]): Non-Toxic; inhibition [7]: 24%; Activity (Rattus norvegicus [11]): Toxic; inhibition [8]: 61%
Cc1ccc2nnn(-c3ccc(C(=O)N(c4ncccc4Cl)[C@@H]4CCCNC4)cc3)c2n1,450 nM,9 µL/min/mg,34 µM,900 nM,1.2,38.5 µL/min/mg,1 µM,selectivity ratio [12]: 2
Cc1cncc(-c2ccc(C(=O)N(c3ncccc3Cl)[C@@H]3CCCNC3)cc2)n1,–,< 8 µL/min/mg,38.2 µM,2820 nM,0.8 to 1.37,–,43.7 µM,Papp B→A [13]: 20 ×10⁻⁶ cm/s; Papp A→B [14]: 0.7 ×10⁻⁶ cm/s; IC50 (Cytochrome P450 3A4): > 30 µM; IC50 [15]: 59.8 µM; IC50 (Cytochrome P450 2D6): > 30 µM; IC50 (Cytochrome P450 1A2): > 30 µM; IC50 (Cytochrome P450 2C9): > 30 µM; Papp [16]: 10.5 ×10⁻⁶ cm/s; fraction unbound [17]: 0.41
COc1ccc(CCC(=O)N(c2nccc3ccccc23)[C@@H]2CCCNC2)cc1,2630 nM,20.6 µL/min/mg,13 µM,8370 nM,1.1,> 510 µL/min/mg,> 20 µM,inhibition at 3 µM (CYP3A4): < 20%; inhibition at 3 µM (CYP1A2): < 20%; inhibition at 3 µM (CYP2D6): < 20%; inhibition at 3 µM (CYP2C9): < 20%; Papp [16]: 5.4 ×10⁻⁶ cm/s
O=C(c1ccc(-n2nnc3cccnc32)cn1)N(c1ncccc1Cl)[C@@H]1CCCNC1,710 nM,< 8 µL/min/mg,28.8 µM,1440 nM,0.3,15.3 µL/min/mg,> 12.7 µM,Activity (Rattus norvegicus [9]): Non-Toxic; Activity (Rattus norvegicus [11]): Toxic
O=C(c1ccc(-n2nnc3cccnc32)cc1)N(c1nccc2ccccc12)[C@@H]1CCCNC1,390 nM,21.8 µL/min/mg,15.8 µM,900 nM,1.4,–,–,–
CN(C)c1cncc(-c2ccc(C(=O)N(c3ncccc3Cl)[C@@H]3CCCNC3)cc2)n1,–,18.2 µL/min/mg,14.1 µM,2970 nM,1.37,–,30.1 µM,Drug metabolism (Rattus norvegicus [18]): Metabolite_Detected; IC50 [15]: 43.2 µM; Drug metabolism (Rhesus monkey): Metabolite_Notdetected
O=C(c1ccc(-c2cnccn2)cc1)N(c1nccc2ccccc12)[C@@H]1CCCNC1,4300 nM,11 µL/min/mg,> 40 µM,9320 nM,0.7,123 µL/min/mg,> 20 µM,–
